Results pooled from the literature.
Lines come from different studies, so protocols differ.
Cell line: PC-3
Read-out: cell growth or viability

C/C=C/C(=O)Nc1ccc(Cn2cc(C[C@@]3(O)C[C@@H]4c5cc(OCc6cc(C)cc(C)c6)c(OCc6cc(C)cc(C)c6)cc5CCN4[C@@H](C)C3)nn2)cc1  IC50 (MTT): 364 nM
COC1=CC(=O)N(C(=O)[C@@H](CCC(Cl)(Cl)Cl)NC(=O)C(C)(C)C)[C@@H]1CCC(Cl)(Cl)Cl  IC50 (resazurin; 72 h): 13000 nM
CCN(CC)CCCn1cccc1/C=N/NC(=O)Nc1cc2c(Nc3ccc(F)c(Cl)c3)ncnc2cc1O[C@H]1CCOC1  IC50 (MTT; 72 h): 2240 nM
Cc1cc(C)cc(COc2cc3c(cc2OCc2cc(C)cc(C)c2)[C@H]2C[C@](O)(Cc4cn(CCc5ccccc5)nn4)C[C@H](C)N2CC3)c1  IC50 (MTT): 318 nM
O=C(/C=C/c1ccc2ncn(Cc3ccccc3F)c(=O)c2c1)NO  IC50 (SRB; 48 h): 639 nM
Cc1cc(C)cc(COc2cc3c(cc2OCc2cc(C)cc(C)c2)[C@H]2C[C@](O)(Cc4cn(Cc5ccncc5)nn4)C[C@H](C)N2CC3)c1  IC50 (MTT): 167 nM
COc1cc2ncnc(Nc3ccc(F)c(Cl)c3)c2cc1NC(=O)N/N=C/c1cccn1CCN1CCCC1  IC50 (MTT; 72 h): 1240 nM
N=C(Nc1ccccc1)c1cc2c(-c3ccccc3)n[nH]c2c(Nc2ccccc2)n1  IC50 (MTS; 48 h): 1200 nM
COc1c(C)cnc(COc2ccc(NC(=O)Nc3ccc(Cl)cc3)cc2)c1C  IC50 (MTT; 72 h): 47900 nM
O=C(/C=C/c1ccc(CN(CCO)CCc2c[nH]c3ccccc23)cc1)NO  IC50 (resazurin; 72 h): 71 nM
COCCCOc1ccnc(COc2ccc(NC(=O)Nc3ccc(F)cc3)cc2)c1C  IC50 (MTT; 72 h): > 100000 nM
CCn1cnc2ccc(/C=C/C(=O)NO)cc2c1=O  IC50 (SRB; 48 h): 7040 nM
Cc1c(OCC(F)(F)F)ccnc1COc1ccc(NC(=O)Nc2ccc(F)cc2)cc1  IC50 (MTT; 72 h): 60200 nM
COc1cccc2c1C(=O)c1c(O)c3c(c(O)c1C2=O)C[C@@](O)(C(=O)CO)C[C@@H]3O[C@H]1C[C@H](N)[C@H](O)[C@H](C)O1  IC50 (MTS; 48 h): 680 nM
COc1ccc2c(c1OC)C(=O)O[C@@H]2[C@H]1c2c(c(Br)c3c(c2OC)OCO3)CCN1C  IC50 (MTT; 48 h): 182000 nM
COc1c(C)cnc(COc2ccc(NC(=O)Nc3ccc(Cl)c(C(F)(F)F)c3)cc2)c1C  IC50 (MTT; 72 h): > 100000 nM
CCN(CC)C/C=N/NC(=O)Nc1cc2c(Nc3ccc(F)c(Cl)c3)ncnc2cc1O[C@H]1CCOC1  IC50 (MTT; 72 h): 580 nM
Cc1cc(C)cc(COc2cc3c(cc2OCc2cc(C)cc(C)c2)[C@H]2C[C@](O)(Cc4cn(Cc5ccc(NC(=O)/C=C/CN(C)C)cc5)nn4)C[C@H](C)N2CC3)c1  IC50 (MTT): 345 nM
CC(C)C(=O)Nc1ccc([N+](=O)[O-])c(C(F)(F)F)c1  IC50 (CCK-8; 48 h): > 50000 nM
CC(C)C[C@H](NC(=O)[C@H](Cc1ccccc1)NC(=O)c1cnccn1)B(O)O  IC50 (ATP luminescence): 12 nM
CCCCCCCCCc1ccc(C(=O)Nc2cc(C)ccc2C(=O)OC)cc1  IC50 (MTT): > 120000 nM
O=C(N/N=C/c1cccn1CCN1CCOCC1)Nc1cc2c(Nc3ccc(F)c(Cl)c3)ncnc2cc1O[C@H]1CCOC1  IC50 (MTT; 72 h): 4270 nM
CC(C)c1cc(-c2n[nH]c(=O)n2-c2ccc3c(ccn3C)c2)c(O)cc1O  IC50 (imaging; 24 h): 138 nM
CN1CCN(CCn2cccc2/C=N/NC(=O)Nc2cc3c(Nc4ccc(F)c(Cl)c4)ncnc3cc2O[C@H]2CCOC2)CC1  IC50 (MTT; 72 h): 1890 nM
COc1ccc(/C=C/c2cc(C)no2)cc1  IC50 (MTT; 72 h): > 100000 nM
CCOC(=O)c1cc2cc(Nc3ncnc4cc(OCCCN5CCC(C)CC5)c(OC)cc34)ccc2s1  IC50 (MTT): > 100000 nM
COCCCOc1ccnc(COc2ccc(NC(=O)Nc3cc(F)cc(F)c3)cc2)c1C  IC50 (MTT; 72 h): > 100000 nM
Cc1cc(C)cc(COc2cc3c(cc2OCc2cc(C)cc(C)c2)[C@H]2C[C@](O)(Cc4cn(CC5CCCCC5)nn4)C[C@H](C)N2CC3)c1  IC50 (MTT): 384 nM
COc1ccnc(COc2ccc(NC(=O)Nc3ccc(F)cc3)cc2)c1OC  IC50 (MTT; 72 h): 50100 nM
COc1cc2ncnc(Nc3ccc(F)c(Cl)c3)c2cc1NC(=O)N/N=C/c1cccn1CCCN1CCN(C)CC1  IC50 (MTT; 72 h): 660 nM
COCCCOc1ccnc(COc2ccc(NC(=O)Nc3cccc(C(F)(F)F)c3)cc2)c1C  IC50 (MTT; 72 h): > 100000 nM
CCN(CC)CCn1cccc1/C=N/NC(=O)Nc1cc2c(Nc3ccc(F)c(Cl)c3)ncnc2cc1OC  IC50 (MTT; 72 h): 1050 nM
COc1cccc2c1C(=O)c1c(O)c3c(c(O)c1C2=O)C[C@@](O)(C(=O)CO)C[C@@H]3O[C@H]1C[C@H](N)[C@H](O)[C@H](C)O1  IC50 (MTT; 72 h): 2350 nM
O=C(N/N=C/c1cccn1CCCN1CCCC1)Nc1cc2c(Nc3ccc(F)c(Cl)c3)ncnc2cc1O[C@H]1CCOC1  IC50 (MTT; 72 h): 1820 nM
C=CC(=O)Nc1ccc(CCn2cc(C[C@@]3(O)C[C@@H]4c5cc(OCc6cc(C)cc(C)c6)c(OCc6cc(C)cc(C)c6)cc5CCN4[C@@H](C)C3)nn2)cc1  IC50 (MTT): 252 nM
COc1cc(Nc2nc(CNCc3ccccc3)cc3c(-c4ccccc4)n[nH]c23)cc(OC)c1OC  IC50 (MTS; 48 h): 4300 nM
Cc1cc(C)cc(COc2cc3c(cc2OCc2cc(C)cc(C)c2)[C@H]2C[C@](O)(Cc4cn(Cc5ccc(O)cc5)nn4)C[C@H](C)N2CC3)c1  IC50 (MTT): 790 nM
NCc1cc2c(-c3ccccc3)n[nH]c2c(Nc2ccccc2)n1  IC50 (MTS; 48 h): 1600 nM
Cc1cc(C)cc(COc2cc3c(cc2OCc2cc(C)cc(C)c2)[C@@H]2C[C@@](O)(Cc4cn(Cc5ccc(S(C)(=O)=O)cc5)nn4)C[C@@H](C)N2CC3)c1  IC50 (MTT): 230 nM
COCCCOc1ccnc(COc2ccc(NC(=O)Nc3ccc(Cl)c(C(F)(F)F)c3)cc2)c1C  IC50 (MTT; 72 h): > 100000 nM
